According to ChEMBL document CHEMBL5661981 (PLoS One, 2011):
Values belong to the compound of their own block, whether it stands above or below them. Activity calls are given as the source filed them. The rule behind the calls is not given here.

Columns and labels:
SK-OV-3 [1] = test: Antitumor activity against human SK-OV-3 cells over expressing ErbB2 xenografted in nude mouse assessed as reduction in growth at 50 mg/kg, po administered twice daily for 28 days; format: functional, organism-based; details: time 28.0 day
Calu-3 [2] = test: Antitumor activity against human Calu-3 cells over expressing ErbB2 xenografted in nude mouse assessed as reduction in growth at 50 mg/kg, po administered twice daily for 28 days; format: functional, organism-based; details: time 28.0 day
SK-OV-3 [3] = test: Antiproliferative activity against human SK-OV-3 cells transfected with EGFR siRNA assessed as reduction in cell viability at 1.25 to 6.25 uM after 72 hrs by SRB assay; format: functional, cell-based; details: dose 1.25-6.25 µM
In short: (§1)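 SK-OV-3 cells transfected with siRNA (final 50 nmol/L; one ErbB2 pair, two independent EGFR pairs, plus control siRNA) using oligofectamine; drug added 48 h after transfection, growth measured by SRB. Three independent experiments; significance by t test.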

HO-8910 = test: Antitumor activity against human HO-8910 cells xenografted in nude mouse assessed as reduction in growth at 25 to 100 mg/kg, po administered twice daily for 21 days; format: functional, organism-based; details: dose 25-100 mg/kg, time 21.0 day
SK-OV-3 [4] = test: Antiproliferative activity against human SK-OV-3 cells assessed as decrease in number of colony formation at 0.1 to 5 uM after 1 to 2 weeks by microscope analysis; format: functional, cell-based; details: dose 0.1-5 µM, time 1-2 weeks
In short: (§2)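 Cells at 8000/mL exposed to drug in 1 mL 0.3% basal medium Eagle's agar with 10% FBS; kept 2 weeks at 37°C, 5% CO2. Average colony number counted and colonies photographed; mean of triplicate samples, SE bars, Student's test.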

[5] = system: Epidermal growth factor receptor (Homo sapiens), P00533 [L858R,T790M]; details: NCI-H1975, dose 10-100 nM, time 4.25 hrs
SK-OV-3 [6] = test: Antiproliferative activity against human SK-OV-3 cells assessed as reduction in cell viability after 72 hrs by SRB assay; format: functional, cell-based; details: SK-OV-3, 72 h
In short: (§3)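 Cell lines from ATCC; exposed to indicated concentrations for 72 h and growth read by sulforhodamine B (SRB) assay; IC50 values derived.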

[7] = system: Epidermal growth factor receptor (Homo sapiens), P00533 [L858R,T790M]; details: NIH3T3, dose 1-100 nM, time 6.0 hrs
SK-OV-3 [8] = test: Antitumor activity against human SK-OV-3 cells over expressing ErbB2 xenografted in nude mouse assessed as reduction in growth at 25 to 100 mg/kg, po administered twice daily for 7 days relative to control; format: functional; design: scale not given: the % may be the effect or the level left; details: dose 25-100 mg/kg, time 7 day
MDA-MB-468 = test: Antiproliferative activity against human MDA-MB-468 cells assessed as reduction in cell viability after 72 hrs by SRB assay; format: functional, cell-based; details: MDA-MB-468, 72 h; in short: as §3
A549 [9] = test: Antiproliferative activity against human A549 cells assessed as reduction in cell viability after 72 hrs by SRB assay; format: functional, cell-based; details: A549, 72 h; in short: as §3
SK-OV-3 [10] = test: Antiproliferative activity against human SK-OV-3 cells transfected with ErbB2 siRNA assessed as reduction in cell viability at 1.25 to 6.25 uM after 72 hrs by SRB assay; format: functional, cell-based; details: dose 1.25-6.25 µM; in short: as §1
Mus musculus [11] = test: Antitumor activity against FVB-2/Nneu transgenic mouse breast cancer model assessed as reduction in tumor growth at 25 to 100 mg/kg, po administered twice daily for 21 days; format: functional, organism-based; details: dose 25-100 mg/kg, time 21.0 day
[12] = Toxicity in nude mouse xenografted with human SK-OV-3 cells over expressing ErbB2 assessed as effect on body weight at 25 to 100 mg/kg, po administered twice daily for 28 days; format: organism-based; details: in vivo, 672 h, dose 25-100 mg/kg, time 28 day
A549 [13] = test: Antiproliferative activity against human A549 cells assessed as decrease in number of colony formation at 0.1 to 5 uM after 1 to 2 weeks by microscope analysis; format: functional, cell-based; details: dose 0.1-5 µM, time 1-2 weeks; in short: as §2
SK-OV-3 [14] = test: Antitumor activity against human SK-OV-3 cells over expressing ErbB2 xenografted in nude mouse assessed as reduction in growth at 25 to 100 mg/kg, po administered twice daily for 28 days; format: functional, organism-based; details: dose 25-100 mg/kg, time 28.0 day
Mus musculus [15] = test: In vivo inhibition of ErbB2 phosphorylation in human SK-OV-3 cells over expressing ErbB2 xenografted in nude mouse at 100 mg/kg, po measured after 2 to 24 hrs by Western blot analysis; format: functional, organism-based; details: time lower 2.0 hrs, time upper […]
In short: (§4)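 Nude mice bearing established SK-OV-3 tumors (~200 mm3) given a single 100 mg/kg dose; tumor extracts collected at indicated times and EGFR and ErbB2 phosphorylation assessed by immunoblotting.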

NCI-H23 = test: Antiproliferative activity against human NCI-H23 cells assessed as reduction in cell viability after 72 hrs by SRB assay; format: functional, cell-based; details: NCI-H23, 72 h; in short: as §3
Mus musculus [16] = test: Antitumor activity against FVB-2/Nneu transgenic mouse breast cancer model assessed as reduction in tumor growth at 25 to 100 mg/kg, po administered twice daily for 11 days relative to control; format: functional; design: scale not given: the % may be the effect or the level left; details: dose 25-100 mg/kg, time 11 day
NIH3T3 = test: Antiproliferative activity against mouse NIH3T3 cells harboring EGFR T790M/L858R double mutant assessed as reduction in cell viability after 72 hrs by SRB assay; format: functional, cell-based; details: dose 0.19-6.25 µM
In short: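 Parental NIH3T3 and laboratory-built NIH3T3 overexpressing EGFR T790M/L858R treated with indicated concentrations for 72 h; viability by sulforhodamine B; IC50 from three independent experiments.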

A549 [17] = test: Antitumor activity against human A549 cells xenografted in nude mouse assessed as reduction in growth at 25 to 100 mg/kg, po administered twice daily for 32 days; format: functional, organism-based; details: dose 25-100 mg/kg, time 32.0 day
[18] = system: Epidermal growth factor receptor (Homo sapiens), P00533 [L858R,T790M]; details: NCI-H1975, dose 10-100 nM, time 4.25 hrs; remark: listed apart in the source
[19] = Toxicity in FVB-2/Nneu transgenic mouse breast cancer model assessed as decrease in body weight at 25 to 100 mg/kg, po administered twice daily for 21 days relative to control; format: organism-based; design: scale not given: the % may be the effect or the level left; details: in vivo, 504 h, dose 25-100 mg/kg, time 21 day
Mus musculus [20] = test: In vivo inhibition of EGFR phosphorylation in human SK-OV-3 cells over expressing ErbB2 xenografted in nude mouse at 100 mg/kg, po measured after 2 to 24 hrs by Western blot analysis; format: functional, organism-based; details: time lower 2.0 hrs, time upper […]; in short: as §4
[21] = system: Epidermal growth factor receptor (Homo sapiens), P00533 [L858R,T790M]; details: NCI-H1975, dose 10-100 nM, time 4.25 hrs; remark: listed apart in the source
NCI-H1975 = test: Antiproliferative activity against human NCI-H1975 cells harboring EGFR T790M/L858R double mutant assessed as reduction in cell viability after 72 hrs by SRB assay; format: functional, cell-based; details: dose 0.19-6.25 µM; in short: as §3
Calu-3 [22] = test: Antitumor activity against human Calu-3 cells over expressing ErbB2 xenografted in nude mouse assessed as reduction in growth at 25 to 100 mg/kg, po administered twice daily for 21 days; format: functional, organism-based; details: dose 25-100 mg/kg, time 21.0 day

Sequence of Epidermal growth factor receptor (Homo sapiens), P00533 [L858R,T790M] (P00533 whole entry T790M/L858R, looked up): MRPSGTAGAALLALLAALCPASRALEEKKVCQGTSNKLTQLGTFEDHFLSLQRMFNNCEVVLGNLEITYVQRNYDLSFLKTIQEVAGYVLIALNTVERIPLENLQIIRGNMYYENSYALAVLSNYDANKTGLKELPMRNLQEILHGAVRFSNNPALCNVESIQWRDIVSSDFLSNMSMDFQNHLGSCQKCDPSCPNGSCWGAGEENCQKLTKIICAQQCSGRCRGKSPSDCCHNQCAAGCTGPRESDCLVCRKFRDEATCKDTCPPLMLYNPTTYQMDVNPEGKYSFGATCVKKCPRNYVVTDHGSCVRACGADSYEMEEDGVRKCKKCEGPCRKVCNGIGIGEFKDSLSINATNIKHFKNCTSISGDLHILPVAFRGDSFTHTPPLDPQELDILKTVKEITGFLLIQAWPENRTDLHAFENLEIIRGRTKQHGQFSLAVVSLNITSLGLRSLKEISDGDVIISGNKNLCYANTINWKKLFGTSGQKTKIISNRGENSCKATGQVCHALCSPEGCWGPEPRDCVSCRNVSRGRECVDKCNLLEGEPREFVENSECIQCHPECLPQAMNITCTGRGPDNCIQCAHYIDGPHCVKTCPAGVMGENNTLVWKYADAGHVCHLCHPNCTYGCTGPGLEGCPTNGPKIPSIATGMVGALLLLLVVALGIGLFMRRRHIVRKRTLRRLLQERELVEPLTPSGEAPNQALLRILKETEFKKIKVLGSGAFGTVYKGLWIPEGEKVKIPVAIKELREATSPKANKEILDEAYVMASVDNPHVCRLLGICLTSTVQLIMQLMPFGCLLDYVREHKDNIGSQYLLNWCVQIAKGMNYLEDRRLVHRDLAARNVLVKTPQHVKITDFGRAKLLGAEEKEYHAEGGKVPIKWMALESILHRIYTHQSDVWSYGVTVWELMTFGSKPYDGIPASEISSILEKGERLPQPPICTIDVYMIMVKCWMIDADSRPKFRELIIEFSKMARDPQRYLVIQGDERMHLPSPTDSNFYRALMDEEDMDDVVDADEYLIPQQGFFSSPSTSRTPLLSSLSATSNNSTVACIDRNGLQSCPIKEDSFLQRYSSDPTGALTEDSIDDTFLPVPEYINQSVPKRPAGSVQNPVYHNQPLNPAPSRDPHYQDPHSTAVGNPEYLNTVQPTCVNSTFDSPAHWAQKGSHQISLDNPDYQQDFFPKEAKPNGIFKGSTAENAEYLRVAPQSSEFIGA

SMILES: CS(=O)(=O)CCNCc1ccc(-c2ccc3ncnc(Nc4ccc(OCc5cccc(F)c5)c(Cl)c4)c3c2)o1
Activity (SK-OV-3 [1]): Active
Activity (Calu-3 [2]): Active

inhibition [5]: Dose-Dependent Effect
IC50 (SK-OV-3 [6]): 6.2 µM
inhibition [7]: Active
IC50 (MDA-MB-468): 6.2 µM
IC50 (A549 [9]): 6.2 µM
IC50 (NCI-H23): 6.2 µM
inhibition [18]: Dose-Dependent Effect
inhibition [21]: Dose-Dependent Effect
SMILES: C=CC(=O)Nc1ccc2ncnc(Nc3ccc(OCc4cccc(F)c4)c(Cl)c3)c2c1 [ALLITINIB]
Activity (SK-OV-3 [3]): Active
Activity (HO-8910): Active
Activity (SK-OV-3 [4]): Active
Activity (SK-OV-3 [8]): ~100%
Activity (SK-OV-3 [10]): inactive
Activity (Mus musculus [11]): Active
Activity [12]: Non-Toxic
Activity (A549 [13]): Active
Activity (SK-OV-3 [14]): Active
inhibition (Mus musculus [15]): Active
Activity (Mus musculus [16]): ~100%
Activity (NIH3T3): Dose-Dependent Effect
Activity (A549 [17]): Active
Activity [19]: < 20%
inhibition (Mus musculus [20]): Active
inhibition (NCI-H1975): Dose-Dependent Effect
Activity (Calu-3 [22]): Active
